EBNA-1 inhibitor: EBNA-1 DNA-binding inhibitors, primary screen, biochemical, fluorescence polarization; inhibition, % at 14.8 µM; 0.34% of 300,000 active; in the data active means inhibition above about 28%
ZTA DNA inh: blocks Epstein-Barr virus ZTA, an EBNA-1 counter-screen. 0.15% of 320,000 active. ZTA-DNA binding, fluorescence polarization. P03206. AID 2234. inhibition, % at 11 µM; in the data active means inhibition above about 33%
Target sequence (P03206 whole entry, looked up): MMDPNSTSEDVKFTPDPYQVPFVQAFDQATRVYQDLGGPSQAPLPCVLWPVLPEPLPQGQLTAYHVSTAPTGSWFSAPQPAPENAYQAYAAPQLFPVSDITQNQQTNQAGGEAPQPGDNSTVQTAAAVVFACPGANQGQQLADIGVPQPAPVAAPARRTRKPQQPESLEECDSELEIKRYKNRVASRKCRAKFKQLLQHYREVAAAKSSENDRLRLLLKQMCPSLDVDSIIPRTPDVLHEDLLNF
core dimer inh: inhibitors of HCV core protein dimerization, primary screen, biochemical, TR-FRET, high-throughput; inhibition, % at 5 µM; TR-FRET GST/Flag-core106 dimerization, 1536-well; 0.33% of 300,000 active;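 active means inhibition above the mean of all tested compounds plus 3 SD, set per screening campaign, cut at about 45% in these data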
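test system = GST/Flag-tagged HCV core106 proteins | probe or stimulus = Eu donor and XL665 acceptor anti-tag antibodies | times = compound-protein-antibody incubation 4 h at 22.5 °C | signal = TR-FRET, excitation 340 nm, emission 617 and 671 nm | measure = percent inhibition of core106 dimerization signal | controls = wells lacking GST-core106 and wells with excess unlabelled core106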
HCV NS3 hel inh: inhibitors of HCV NS3 helicase, primary screen, biochemical, Cy5 molecular beacon fluorescence; NS3 helicase DNA unwinding; inhibition, % at 10.9 µM; 0.56% of 290,000 active; AID 1800, 2009;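 active means inhibition above the mean of all tested compounds plus 3 SD, set per campaign, cut at about 35% in these data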;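 further: 0% = DMSO wells and 100% = thioflavine S control wells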
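Assay system: hepatitis C virus NS3 helicase domain fragment enzyme. Also added: annealed dual-labelled DNA beacon duplex, ATP-started. Timing: 1 h reaction at 25 °C, ATP-initiated. Technique: Cy5 fluorescence at 0 and 60 min, beacon hairpin quenching. Evaluation: % inhibition of unwinding. Replication: one well per compound.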
NS3 helicase cf: HCV NS3 helicase inhibitors, retest, confirmation, biochemical, Cy5 molecular beacon fluorescence, triplicate; shares compounds with HCV NS3 hel inh; NS3 helicase DNA unwinding; inhibition, % at 10.9 µM; 31% of 1,600 active;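 active means inhibition above the mean of all tested compounds plus 3 SD, cutoff set per campaign, cut at about 36% in these data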
FID counter trip: compounds displacing fluorescent DNA intercalator, artefact control for HCV NS3 helicase inhibitor project, biochemical, FID fluorescence, triplicate. shares compounds with HCV NS3 hel inh. DNA fluorescent intercalator displacement. AID 1945, 2009. 4% of 1,600 active. inhibition, % at 7.9 µM; in the data active means inhibition above about 37%;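 further: 0% = vehicle and 100% = reference compound; higher means more displacement of ethidium bromide from the DNA hairpin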
Zta DNA confirm: EBV Zta binding to ZRE DNA, inhibitors, confirmation, biochemical, fluorescence polarization, triplicate. shares compounds with ZTA DNA inh. inhibition, % at 11.1 µM. 30% of 320 active. AID 2361, 2010;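 active means mean inhibition across triplicate runs above the hit threshold derived for the original primary screen, cut at about 33% in these data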;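 further: 0% = Zta with DMSO and 100% = wells lacking Zta protein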
EBNA-1 counter: EBNA-1 DNA-binding inhibition, counter-screen for ZTA inhibitor project, biochemical, fluorescence polarization | shares compounds with ZTA DNA inh | inhibition, % at 14.8 µM | 320 tested, under 10 active | AID 2362, 2010; call rule not given here
* hit, by the source's call; nt = no result given; + = active, no number; ! = not active in a repeat. Sampled rows, rich in hits. Any-hit rate of the full collection: about 1.2%.

SMILES	EBNA-1 inhibitor	ZTA DNA inh	core dimer inh	HCV NS3 hel inh	NS3 helicase cf	FID counter trip	others
COC(=O)C1=C(c2ccc3ccccc3c2)C[C@@H]2CC[C@H]1N2C(=O)N1CCC(C)CC1	nt	-17	nt	nt	nt	nt
CC(C)n1c(=O)c(C=Nc2ccc(Cl)cc2)c(O)n(Cc2ccco2)c1=O	-1	-11	24	47*	nt	nt
COc1ccccc1/C=C1\C(=O)NC(=S)N(c2ccccc2)C1=O	-11	0	-8	24	nt	nt
O=C1NC(=O)N(Cc2ccco2)C(=O)/C1=C\c1cccn1CCOc1ccc(Cl)cc1	-1	16	1	44*	25	-5
O=C1NC(=O)N(c2ccc3c(c2)OCO3)C(=O)/C1=C\c1ccc(-c2ccccc2C(=O)O)o1	-11	1	0	24	nt	nt
CN(C)[C@@H]1C(=O)C(C(N)=O)=C(O)[C@@]2(O)C(=O)C3=C(O)c4c(O)cccc4[C@@](C)(O)C3C[C@@H]12 (stereo partly specified)	4	-3	-6	nt	nt	nt
C=CCn1c(O)c(C(C)=Nc2ccc(N(CC)CC)cc2)c(=O)[nH]c1=O	-1	3	4	24	nt	nt
OC(CN1CCOCC1)c1csc2ccccc12 (stereo unspecified)	-2	0	-5	nt	nt	nt
C#C[C@@]1(O)CCC2C3CCC4=C/C(=N/OCC(=O)NC(C(=O)NC(CC(C)C)C(=O)O)C(C)C)CC[C@]4(C)C3CC[C@@]21C (stereo partly specified)	nt	nt	nt	14	nt	nt
COC(=O)C1=C(c2ccc(F)cc2F)C[C@@H]2CC[C@H]1N2C(=O)NC1Cc2ccccc2C1	nt	-8	nt	nt	nt	nt
Cc1ccsc1C(=O)C1CCCN(Cc2cnc(N3CCCC3)s2)C1 (stereo unspecified)	-17	3	0	-5	nt	nt
CSc1ccc(C(=O)C2CCCN(CCCn3cccn3)C2)cc1 (stereo unspecified)	10	7	1	-7	nt	nt
CN(C)c1ccc(/C=C2/C(=O)NC(=O)N(Cc3ccco3)C2=O)cc1	0	11	4	25	nt	nt
C[CH2][Hg][S]c1ccccc1C(=O)O	-13	-28	-7	nt	nt	nt
CC(=O)c1ccc2c(c1)C1C(Cl)C(Sc3ccccc3[N+](=O)[O-])CC1C(C(=O)O)N2 (stereo unspecified)	-16	-9	-2	41*	52*	7
CCOc1cccc(N2C(=O)/C(=C/c3ccco3)C(=O)NC2=S)c1	11	8	61*	19	nt	nt
CCC(c1ccc(C)cc1)N1C(=O)C2C3CCC(O3)C2C1=O (stereo unspecified)	nt	-11	nt	nt	nt	nt
CCOc1ccccc1-n1c(O)c(C=Nc2ccc(N(CC)CC)cc2)c(=O)[nH]c1=O	0	37*	0	54*	-7	-12	Zta DNA confirm=5;EBNA-1 counter=0
CCCCOP(=O)(OCCCC)/C(C#N)=C(/C)O	-6	+	-5	0	nt	nt	Zta DNA confirm=0;EBNA-1 counter=-8
COc1cccc(-c2nn(CCC#N)cc2C(=O)Nc2ccccc2Cl)c1	nt	nt	nt	-7	nt	nt
O=c1[nH]c2ccccc2c(=O)n1-c1ccc(Cl)cc1Cl	3	35*	5	-2	nt	nt	Zta DNA confirm=6;EBNA-1 counter=-2
C=C(C=O)CC1CC(O)[C@]2(C)OC3CC4OC5C[C@]6(C)O[C@]7(C)CCC8OC9C[C@]%10(C)OC%11C(C)=CC(=O)OC%11CC%10OC9C[C@@H](C)C8OC7CC6O[C@]5(C)CC5OC5C4OC3CC2O1 (stereo partly specified)	6	5	49*	4	nt	nt
O=C1NC(=S)NC(=O)C1=Cc1ccc2c(c1)CCN2CCCCl	20	13	65*	27	nt	nt
O=C(N/N=C/c1c(O)n(CCc2ccccc2)c(=O)[nH]c1=O)c1ccncc1	-5	10	-3	13	nt	nt
O=C1NC(=O)N(Cc2ccco2)C(=O)/C1=C/c1ccc(-c2cccc([N+](=O)[O-])c2)o1	-7	-13	16	39*	66*	18
CCN(CC)c1ccc(N=Cc2c(O)n(-c3ccccc3)c(=O)[nH]c2=O)cc1	10	38*	6	16	nt	nt	Zta DNA confirm=1;EBNA-1 counter=-4
COc1ccc(N2CCN(Cc3nc4ccccc4[nH]3)CC2)cc1	-9	-14	-15	38*	-11	-2
Cc1cccc(N2C(=O)NC(=O)/C(=C/c3ccc(-c4ccc(C(=O)O)c(Cl)c4)o3)C2=O)c1	-8	-7	0	37*	-22	14

Source: PubChem
